Reference: ChEMBL document CHEMBL1275524, “Activities of antifungal agents against yeasts and filamentous fungi: assessment according to the methodology of the European Committee on Antimicrobial Susceptibility Testing” (2008)
Converted amounts (≈) assume the structure as drawn.

Tests used:
[1] = system: Candida albicans; experiment: Antifungal activity against Candida albicans; assay type: functional
How it was run: (§1)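 Broth microdilution in flat-bottom plates in RPMI 1640 with 2% glucose; inoculum 0.5 × 105 to 2.5 × 10^5 CFU/ml. MICs were read spectrophotometrically at 24 h. AMB endpoint: ≥90% growth reduction vs drug-free control well. Azole and CPF endpoint: 50% reduction in optical density. MFC was taken as the lowest concentration giving 99% killing.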

[2] = system: Nakaseomyces glabratus; experiment: Antifungal activity against Candida glabrata; assay type: functional; how it was run: as §1
[3] = system: Candida parapsilosis; experiment: Antifungal activity against Candida parapsilosis; assay type: functional; conditions: Lodderomyces parapsilosis; how it was run: as §1
[4] = system: Pichia kudriavzevii; experiment: Antifungal activity against Candida krusei; assay type: functional
How it was run: (§2)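 EUCAST broth microdilution for yeasts in flat-bottom plates, RPMI 1640 with 2% glucose, inoculum 0.5 × 105 to 2.5 × 10^5 CFU/ml. […] MFC is the lowest concentration giving 99% killing.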

[5] = system: Clavispora lusitaniae; experiment: Antifungal activity against Candida lusitaniae; assay type: functional; how it was run: as §1
[6] = system: Candida tropicalis; experiment: Antifungal activity against Candida tropicalis; assay type: functional; how it was run: as §1
[7] = system: Meyerozyma guilliermondii; experiment: Antifungal activity against Candida guilliermondii; assay type: functional; how it was run: as §1
[8] = system: Saccharomyces cerevisiae; experiment: Antifungal activity against Saccharomyces cerevisiae; assay type: functional
How it was run: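 Broth microdilution following EUCAST for fermentative yeasts, in flat-bottom plates with RPMI 1640 plus 2% glucose. Inoculum was 0.5 × 10^5 to 2.5 × 10^5 CFU/ml. End points were read spectrophotometrically at 24 h: ≥90% growth reduction versus a drug-free control for amphotericin B, and 50% OD reduction for azoles and caspofungin. MFC was the lowest concentration giving 99% killing.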

[9] = Antifungal activity against Cryptococcus neoformans var. neoformans; assay type: functional; conditions: Cryptococcus deneoformans
How it was run: (§3)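 EUCAST yeast microdilution, modified for nonfermentative yeasts: plates were sealed and agitated at 350 rpm and 30°C for 48 h.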

[10] = system: Cryptococcus gattii; experiment: Antifungal activity against Cryptococcus neoformans var. gattii; assay type: functional, Cryptococcus bacillisporus; how it was run: as §3
[11] = system: Trichosporon inkin; experiment: Antifungal activity against Trichosporon inkin; assay type: functional
How it was run: (§4)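 Nonfermentative yeasts were tested by the EUCAST microdilution recommendations with one change: plates were sealed and agitated at 350 rpm and 30°C for 48 h.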

[12] = system: Trichosporon asahii; experiment: Antifungal activity against Trichosporon asahii; assay type: functional; how it was run: as §4
[13] = system: Geotrichum candidum; experiment: Antifungal activity against Geotrichum candidum; assay type: functional
[14] = system: Aspergillus fumigatus; experiment: Antifungal activity against Aspergillus fumigatus; assay type: functional
[15] = system: Aspergillus terreus; experiment: Antifungal activity against Aspergillus terreus; assay type: functional
[16] = system: Aspergillus flavus; experiment: Antifungal activity against Aspergillus flavus; assay type: functional
[17] = system: Aspergillus niger; experiment: Antifungal activity against Aspergillus niger; assay type: functional
[18] = system: Rhizomucor; experiment: Antifungal activity against Rhizomucor species; assay type: functional
[19] = system: Lichtheimia corymbifera; experiment: Antifungal activity against Absidia corymbifera; assay type: functional
[20] = system: Absidia; experiment: Antifungal activity against Absidia species; assay type: functional
[21] = Antifungal activity against Rhizopus microsporus var. oligosporus; assay type: functional
How it was run: (§5)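 Broth microdilution following the EUCAST reference procedure for spore-forming moulds, in flat-bottom plates with RPMI 1640 plus 2% glucose. Inoculum was 2 × 10^5 to 5 × 10^5 CFU/ml. MICs were read visually at 24 and 48 h as 100% growth reduction versus a drug-free control for polyenes and azoles. MEC was used for caspofungin. Tests were run in duplicate and repeated twice.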

[22] = system: Rhizopus arrhizus; experiment: Antifungal activity against Rhizopus oryzae; assay type: functional; how it was run: as §5
[23] = system: Rhizopus; experiment: Antifungal activity against Rhizopus species; assay type: functional; how it was run: as §5
[24] = system: Mucor hiemalis; experiment: Antifungal activity against Mucor hiemalis; assay type: functional
[25] = system: Mucor; experiment: Antifungal activity against Mucor species; assay type: functional
[26] = system: Cunninghamella; experiment: Antifungal activity against Cunninghamella species; assay type: functional
[27] = system: Lomentospora prolificans; experiment: Antifungal activity against Scedosporium prolificans; assay type: functional; how it was run: as §5
[28] = system: Scedosporium apiospermum; experiment: Antifungal activity against Scedosporium apiospermum; assay type: functional; how it was run: as §5
[29] = system: Talaromyces marneffei; experiment: Antifungal activity against Penicillium marneffei; assay type: functional
[30] = system: Penicillium sp.; experiment: Antifungal activity against Penicillium species; assay type: functional
[31] = system: Fusarium solani; experiment: Antifungal activity against Fusarium solani; assay type: functional
[32] = system: Fusarium oxysporum; experiment: Antifungal activity against Fusarium oxysporum; assay type: functional
[33] = system: Sporothrix schenckii; experiment: Antifungal activity against Sporothrix schenckii; assay type: functional; how it was run: as §5
[34] = system: Curvularia lunata; experiment: Antifungal activity against Curvularia lunata; assay type: functional
[35] = system: Curvularia australiensis; experiment: Antifungal activity against Bipolaris australiensis; assay type: functional
How it was run: (§6)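 Dematiaceous fungi were tested by the EUCAST spore-forming mold reference procedure: flat-bottom microdilution plates, RPMI 1640 plus 2% glucose, inoculum 2 × 105 to 5 × 10^5 CFU/ml. Endpoints were read visually at 24 and 48 h. Polyenes and azoles: 100% growth reduction vs drug-free control. CPF: minimum effective concentration. Run in duplicate and repeated twice.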

[36] = Antifungal activity against Rhinocladiella aquaspersa; assay type: functional; how it was run: as §6
[37] = system: Candida albicans; experiment: Antifungal activity against Candida albicans by EUCAST method; assay type: functional; how it was run: as §1
[38] = system: Nakaseomyces glabratus; experiment: Antifungal activity against Candida glabrata by EUCAST method; assay type: functional; how it was run: as §1
[39] = system: Candida parapsilosis; experiment: Antifungal activity against Candida parapsilosis by EUCAST method; assay type: functional; conditions: Lodderomyces parapsilosis; how it was run: as §1
[40] = system: Pichia kudriavzevii; experiment: Antifungal activity against Candida krusei by EUCAST method; assay type: functional; how it was run: as §1
[41] = system: Clavispora lusitaniae; experiment: Antifungal activity against Candida lusitaniae by EUCAST method; assay type: functional; how it was run: as §1
[42] = system: Candida tropicalis; experiment: Antifungal activity against Candida tropicalis by EUCAST method; assay type: functional; how it was run: as §1
[43] = system: Meyerozyma guilliermondii; experiment: Antifungal activity against Candida guilliermondii by EUCAST method; assay type: functional; how it was run: as §1
[44] = system: Saccharomyces cerevisiae; experiment: Antifungal activity against Saccharomyces cerevisiae by EUCAST method; assay type: functional; how it was run: as §2
[45] = Antifungal activity against Cryptococcus neoformans var. neoformans by EUCAST method; assay type: functional; conditions: Cryptococcus deneoformans; how it was run: as §3
[46] = system: Cryptococcus gattii; experiment: Antifungal activity against Cryptococcus neoformans var. gattii by EUCAST method; assay type: functional, Cryptococcus bacillisporus; how it was run: as §3
[47] = system: Trichosporon inkin; experiment: Antifungal activity against Trichosporon inkin by EUCAST method; assay type: functional; how it was run: as §4
[48] = system: Trichosporon asahii; experiment: Antifungal activity against Trichosporon asahii by EUCAST method; assay type: functional; how it was run: as §4
[49] = system: Geotrichum candidum; experiment: Antifungal activity against Geotrichum candidum by EUCAST method; assay type: functional
[50] = system: Aspergillus fumigatus; experiment: Antifungal activity against Aspergillus fumigatus by EUCAST method; assay type: functional
[51] = system: Aspergillus terreus; experiment: Antifungal activity against Aspergillus terreus by EUCAST method; assay type: functional
[52] = system: Aspergillus flavus; experiment: Antifungal activity against Aspergillus flavus by EUCAST method; assay type: functional
[53] = system: Aspergillus niger; experiment: Antifungal activity against Aspergillus niger by EUCAST method; assay type: functional
[54] = system: Lichtheimia corymbifera; experiment: Antifungal activity against Absidia corymbifera by EUCAST method; assay type: functional
[55] = system: Rhizopus arrhizus; experiment: Antifungal activity against Rhizopus oryzae by EUCAST method; assay type: functional; how it was run: as §5
[56] = system: Mucor; experiment: Antifungal activity against Mucor species by EUCAST method; assay type: functional
[57] = system: Cunninghamella; experiment: Antifungal activity against Cunninghamella species by EUCAST method; assay type: functional
[58] = system: Scedosporium apiospermum; experiment: Antifungal activity against Scedosporium apiospermum by EUCAST method; assay type: functional; how it was run: as §5
[59] = system: Talaromyces marneffei; experiment: Antifungal activity against Penicillium marneffei by EUCAST method; assay type: functional
[60] = system: Penicillium sp.; experiment: Antifungal activity against Penicillium species by EUCAST method; assay type: functional
[61] = system: Fusarium solani; experiment: Antifungal activity against Fusarium solani by EUCAST method; assay type: functional
[62] = system: Fusarium oxysporum; experiment: Antifungal activity against Fusarium oxysporum by EUCAST method; assay type: functional
[63] = system: Sporothrix schenckii; experiment: Antifungal activity against Sporothrix schenckii by EUCAST method; assay type: functional; how it was run: as §5
[64] = system: Curvularia lunata; experiment: Antifungal activity against Curvularia lunata by EUCAST method; assay type: functional; how it was run: as §6
[65] = system: Curvularia australiensis; experiment: Antifungal activity against Bipolaris australiensis by EUCAST method; assay type: functional; how it was run: as §6
[66] = Antifungal activity against Rhinocladiella aquaspersa by EUCAST method; assay type: functional; how it was run: as §6

CCC(C)n1ncn(-c2ccc(N3CCN(c4ccc(OCC5COC(Cn6cncn6)(c6ccc(Cl)cc6Cl)O5)cc4)CC3)cc2)c1=O (stereo unspecified) [ITRACONAZOLE]
MFC [1]: 0.06 µg/mL (≈ 0.085 µM) | MFC [2]: > 4 µg/mL | MFC [3]: 0.06 µg/mL (≈ 0.085 µM) | MFC [4]: 0.5 µg/mL (≈ 0.709 µM) | MFC [5]: 0.25 µg/mL (≈ 0.354 µM) | MFC [6]: > 0.25 µg/mL | MFC [7]: 2 µg/mL (≈ 2.83 µM) | MFC [8]: > 4 µg/mL | MFC [9]: 0.5 µg/mL (≈ 0.709 µM) | MFC [10]: 0.5 µg/mL (≈ 0.709 µM) | MFC [11]: 0.25 µg/mL (≈ 0.354 µM) | MFC [12]: > 4 µg/mL | MFC [13]: > 8 µg/mL | MFC [14]: 2 µg/mL (≈ 2.83 µM) | MFC [15]: 0.5 µg/mL (≈ 0.709 µM) | MFC [16]: 0.5 µg/mL (≈ 0.709 µM) | MFC [17]: > 4 µg/mL | MFC [18]: > 2 µg/mL | MFC [19]: > 2 µg/mL | MFC [20]: > 2 µg/mL | MFC [21]: > 8 µg/mL | MFC [22]: > 8 µg/mL | MFC [23]: > 4 µg/mL | MFC [24]: > 8 µg/mL | MFC [25]: > 4 µg/mL | MFC [26]: 4 µg/mL (≈ 5.67 µM) | MFC [27]: > 8 µg/mL | MFC [28]: > 4 µg/mL | MFC [29]: 0.25 µg/mL (≈ 0.354 µM) | MFC [30]: > 2 µg/mL | MFC [31]: > 8 µg/mL | MFC [32]: 0.25 µg/mL (≈ 0.354 µM) | MFC [33]: 0.5 µg/mL (≈ 0.709 µM) | MFC [34]: 0.5 µg/mL (≈ 0.709 µM) | MFC [35]: 0.5 µg/mL (≈ 0.709 µM) | MFC [36]: 0.5 µg/mL (≈ 0.709 µM) | MIC [37]: 0.23 µg/mL (≈ 0.326 µM) | MIC [38]: 0.83 µg/mL (≈ 1.18 µM) | MIC [39]: 0.32 µg/mL (≈ 0.453 µM) | MIC [40]: 1.1 µg/mL (≈ 1.56 µM) | MIC [41]: 0.07 µg/mL (≈ 0.0992 µM) | MIC [42]: 0.56 µg/mL (≈ 0.794 µM) | MIC [43]: 0.87 µg/mL (≈ 1.23 µM) | MIC [44]: 2 µg/mL (≈ 2.83 µM) | MIC [45]: 0.11 µg/mL (≈ 0.156 µM) | MIC [46]: 0.22 µg/mL (≈ 0.312 µM) | MIC [47]: 0.21 µg/mL (≈ 0.298 µM) | MIC [48]: 0.17 µg/mL (≈ 0.241 µM) | MIC [49]: 1.45 µg/mL (≈ 2.05 µM) | MIC [50]: 0.46 µg/mL (≈ 0.652 µM) | MIC [51]: 0.58 µg/mL (≈ 0.822 µM) | MIC [52]: 0.59 µg/mL (≈ 0.836 µM) | MIC [53]: 0.98 µg/mL (≈ 1.39 µM) | MIC [54]: 2.5 µg/mL (≈ 3.54 µM) | MIC [55]: 4 µg/mL (≈ 5.67 µM) | MIC [56]: 4.36 µg/mL (≈ 6.18 µM) | MIC [57]: 1.75 µg/mL (≈ 2.48 µM) | MIC [58]: 2.66 µg/mL (≈ 3.77 µM) | MIC [59]: 0.25 µg/mL (≈ 0.354 µM) | MIC [60]: 4.25 µg/mL (≈ 6.02 µM) | MIC [61]: 6 µg/mL (≈ 8.5 µM) | MIC [62]: 4.5 µg/mL (≈ 6.38 µM) | MIC [63]: 0.12 µg/mL (≈ 0.17 µM) | MIC [64]: 0.03 µg/mL (≈ 0.0425 µM) | MIC [65]: 0.12 µg/mL (≈ 0.17 µM) | MIC [66]: 0.12 µg/mL (≈ 0.17 µM)
